Ends that are not written are not given here.
Tested on: mice with DSS-induced acute colitis
Test: Treatment of DSS-induced acute colitis in mice
Type: in vivo, C57BL/6 J mice
Settings: oral, daily, 7 days; Ac2-26 95.2 μg/kg; ATTN 35 mg/kg
In short: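 Acute colitis induced in C57BL/6 J mice by 3% (w/v) DSS in drinking water for 7 days. Colitis mice were randomized into 4 groups and dosed daily by oral gavage with one of: saline, free peptide, peptide-free carrier nanoparticles (35 mg/kg), or peptide-loaded nanoparticles (35 mg/kg). Peptide dose was 95.2 μg/kg in every peptide-containing formulation.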

With “Ac2-26: pro-resolving peptide Ac2-26, synthesized by ChinaPeptides Co., Ltd. (Ac-AMVSEFLKQAWFIENEEQEYVQTVK; UniProt P04083 2-26, looked up, fragment)” the “depletion of goblet cells (PAS staining)” value was “no beneficial effects”.

Reference: article PMC9939322 (Acta Pharmaceutica Sinica. B, 2022)
